# Experimental data pooled from the literature.
# Each line is one published result; the experiments were not run side by side. pEC50, pIC50: −log10 of the molar value.
SMILES,cell line,test,setting,endpoint,value
COc1ccc2[nH]cc(CCNc3nccc(Nc4cccc5c4ccn5C)n3)c2c1,U-937,"cell growth or viability, fluorescence",72 h,pIC50,8.10
CCCCOC(=O)[C@H]1O[C@@H](O[C@H]2CC[C@]3(C)[C@H]4CC=C5[C@@H]6CC(C)(C)CC[C@]6(C(=O)O[C@@H]6O[C@H](CO)[C@@H](O)[C@H](O)[C@H]6O)CC[C@@]5(C)[C@]4(C)CC[C@H]3C2(C)C)[C@H](O[C@@H]2OC[C@@H](O)[C@H](O)[C@H]2O)[C@@H](O)[C@@H]1O,human Neutrophil,"elastase release, inhibitor",,pIC50,< 4.52
CC1=CC(=O)c2c(O)cccc2C1=O,NCI-H226,"cell growth or viability, SRB",,pIC50,5.52
N.N.[Cl][Pt][Cl],Hs 683,"cell growth or viability, MTT",,pIC50,5.95
COc1cccc2c1C(=O)c1c(O)c3c(c(O)c1C2=O)C[C@@](O)(C(=O)CO)C[C@@H]3O[C@H]1C[C@H](N)[C@H](O)[C@H](C)O1,KB,cell growth or viability,48 h,IC50,1.4 mg/L
Cl.O[C@]12C=C(c3nccc4c3[nH]c3ccccc34)[C@@H]3CCN(CCCC/C=C\CC1)C[C@@]31C[C@@H]3/C=C\CCCCN3[C@H]12,KB,"cell growth or viability, neutral red",48 h,IC50,0.38 mg/L
COc1cc2[nH]c(C)c(-c3ccc(N(C)C)cc3)c(=O)c2cc1Cl,J774,cell growth or viability,,pEC50,< 4.53
COC(=O)[C@H]1O[C@@H](O[C@H]2CC[C@]3(C)[C@H]4CC=C5[C@@H]6CC(C)(C)CC[C@]6(C(=O)O[C@@H]6O[C@H](CO)[C@@H](O)[C@H](O)[C@H]6O)CC[C@@]5(C)[C@]4(C)CC[C@H]3C2(C)C)[C@H](O)[C@@H](O)[C@@H]1O[C@@H]1O[C@@H](CO)[C@H](O)[C@H]1O,human Neutrophil,"elastase release, inhibitor",,pIC50,< 4.52
O=C(O)c1cnn(-c2ccccc2)c1OCCCc1c[nH]c2ccccc12,HFF,cell growth or viability,"200 µM, 96 h",inhibition,< 50%
Cc1c2ccncc2c(C)c2c1[nH]c1ccccc12,KB,"cell growth or viability, MTT",72 h,IC50,0.22 mg/L
